According to ChEMBL document CHEMBL1152424, “Syntheses and biological evaluations of carbosilane dendrimers uniformly functionalized with sialyl alpha(2-->3) lactose moieties as inhibitors for human influenza viruses” (Bioorg Med Chem, 2009):

Legend:
Influenza A virus [1] = experiment: Antiviral activity against human influenza virus A/PR/8/38(H1N1) infected in chicken erythrocyte assessed as inhibition of hemagglutination after 1 hr; type: functional, organism-based; conditions: A/Puerto Rico/8/1934(H1N1)
Summary of the method: (§1)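 Twofold serial dilutions of inhibitor in PBS pH 6.5 with 0.01% gelatin, mixed with virus (2^2 HA units) for 1 h at 4 °C. Then 0.5% (v/v) chicken erythrocytes added, 1 h at 4 °C. Titer is the maximum dilution giving complete inhibition of hemagglutination. Concentrations are expressed per sialyl lactose unit. Virus was egg-grown and purified.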

H3N2 subtype = experiment: Antiviral activity against human influenza virus A/Aichi/2/1968(H3N2) infected in chicken erythrocyte assessed as inhibition of hemagglutination after 1 hr; type: functional, organism-based; summary of the method: as §1
Influenza A virus [2] = experiment: Antiviral activity against human influenza virus A/Memphis/1/71(H3N2) infected in chicken erythrocyte assessed as inhibition of hemagglutination after 1 hr; type: functional, organism-based, Influenza A virus (A/Memphis/1/1971(H3N2)); summary of the method: as §1
Influenza A virus [3] = experiment: Antiviral activity against human influenza virus A/PR/8/38(H1N1) infected in guinea pig erythrocyte assessed as inhibition of hemolysis; type: functional, organism-based; conditions: A/Puerto Rico/8/1934(H1N1)
Summary of the method: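 Virus (2^8 HAU) preincubated 1 h at 4 °C with inhibitor in PBS. Then 2.5% (v/v) guinea pig erythrocytes added, 30 min at 4 °C. Cells pelleted, resuspended in 20 mM acetate-buffered saline pH 5.0, 30 min at 37 °C. Hemoglobin released read at A550 against 0.1% Triton X-100 as 100% hemolysis. IC50 expressed per sialyl lactose unit.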

Influenza A virus [4] = experiment: Antiviral activity against human influenza virus A/PR/8/38(H1N1) infected in MDCK cells assessed as neutralization of viral infection after 20 hrs by colorimetric assay; type: functional, organism-based; conditions: A/Puerto Rico/8/1934(H1N1)

Compound: N[C@H]1[C@H]([C@H](O)[C@H](O)CO)O[C@@](O[C@H]2[C@@H](O)[C@@H](CO)O[C@@H](O[C@H]3[C@H](O)[C@@H](O)[C@H](OCCCCCSCCCCCC(=O)NCCC[Si](CCCNC(=O)CCCCCSCCCCCO[C@@H]4O[C@H](CO)[C@@H](O[C@@H]5O[C@H](CO)[C@H](O)[C@H](O[C@]6(C(=O)O)C[C@H](O)[C@@H](N)[C@H]([C@H](O)[C@H](O)CO)O6)[C@H]5O)[C@H](O)[C@H]4O)(CCCNC(=O)CCCCCSCCCCCO[C@@H]4O[C@H](CO)[C@@H](O[C@@H]5O[C@H](CO)[C@H](O)[C@H](O[C@]6(C(=O)O)C[C@H](O)[C@@H](N)[C@H]([C@H](O)[C@H](O)CO)O6)[C@H]5O)[C@H](O)[C@H]4O)c4ccccc4)O[C@@H]3CO)[C@@H]2O)(C(=O)O)C[C@@H]1O
- IC50 (Influenza A virus [1]): 16 µM
- IC50 (H3N2 subtype): 8 µM
- IC50 (Influenza A virus [2]): 250 µM
- IC50 (Influenza A virus [3]): 62.5 µM
- IC50 (Influenza A virus [4]): 25 µM

Compound: N[C@H]1[C@H]([C@H](O)[C@H](O)CO)O[C@@](O[C@H]2[C@@H](O)[C@@H](CO)O[C@@H](O[C@H]3[C@H](O)[C@@H](O)[C@H](OCCCCCSCCC[Si](CCCSCCCCCO[C@@H]4O[C@H](CO)[C@@H](O[C@@H]5O[C@H](CO)[C@H](O)[C@H](O[C@]6(C(=O)O)C[C@H](O)[C@@H](N)[C@H]([C@H](O)[C@H](O)CO)O6)[C@H]5O)[C@H](O)[C@H]4O)(CCCSCCCCCO[C@@H]4O[C@H](CO)[C@@H](O[C@@H]5O[C@H](CO)[C@H](O)[C@H](O[C@]6(C(=O)O)C[C@H](O)[C@@H](N)[C@H]([C@H](O)[C@H](O)CO)O6)[C@H]5O)[C@H](O)[C@H]4O)CCCSCCCCCO[C@@H]4O[C@H](CO)[C@@H](O[C@@H]5O[C@H](CO)[C@H](O)[C@H](O[C@]6(C(=O)O)C[C@H](O)[C@@H](N)[C@H]([C@H](O)[C@H](O)CO)O6)[C@H]5O)[C@H](O)[C@H]4O)O[C@@H]3CO)[C@@H]2O)(C(=O)O)C[C@@H]1O
- IC50 (Influenza A virus [1]): 64 µM
- IC50 (H3N2 subtype): 32 µM
- IC50 (Influenza A virus [2]): 250 µM
- IC50 (Influenza A virus [3]): 125 µM
- IC50 (Influenza A virus [4]): 32 µM

Compound: C[Si](C)(CCC[Si](CCCSCCCCCO[C@@H]1O[C@H](CO)[C@@H](O[C@@H]2O[C@H](CO)[C@H](O)[C@H](O[C@]3(C(=O)O)C[C@H](O)[C@@H](N)[C@H]([C@H](O)[C@H](O)CO)O3)[C@H]2O)[C@H](O)[C@H]1O)(CCCSCCCCCO[C@@H]1O[C@H](CO)[C@@H](O[C@@H]2O[C@H](CO)[C@H](O)[C@H](O[C@]3(C(=O)O)C[C@H](O)[C@@H](N)[C@H]([C@H](O)[C@H](O)CO)O3)[C@H]2O)[C@H](O)[C@H]1O)CCCSCCCCCO[C@@H]1O[C@H](CO)[C@@H](O[C@@H]2O[C@H](CO)[C@H](O)[C@H](O[C@]3(C(=O)O)C[C@H](O)[C@@H](N)[C@H]([C@H](O)[C@H](O)CO)O3)[C@H]2O)[C@H](O)[C@H]1O)CCC[Si](CCCSCCCCCO[C@@H]1O[C@H](CO)[C@@H](O[C@@H]2O[C@H](CO)[C@H](O)[C@H](O[C@]3(C(=O)O)C[C@H](O)[C@@H](N)[C@H]([C@H](O)[C@H](O)CO)O3)[C@H]2O)[C@H](O)[C@H]1O)(CCCSCCCCCO[C@@H]1O[C@H](CO)[C@@H](O[C@@H]2O[C@H](CO)[C@H](O)[C@H](O[C@]3(C(=O)O)C[C@H](O)[C@@H](N)[C@H]([C@H](O)[C@H](O)CO)O3)[C@H]2O)[C@H](O)[C@H]1O)CCCSCCCCCO[C@@H]1O[C@H](CO)[C@@H](O[C@@H]2O[C@H](CO)[C@H](O)[C@H](O[C@]3(C(=O)O)C[C@H](O)[C@@H](N)[C@H]([C@H](O)[C@H](O)CO)O3)[C@H]2O)[C@H](O)[C@H]1O
- IC50 (Influenza A virus [1]): 32 µM
- IC50 (H3N2 subtype): 32 µM
- IC50 (Influenza A virus [2]): 250 µM
- IC50 (Influenza A virus [3]): 32 µM
- IC50 (Influenza A virus [4]): 7.8 µM

Compound: N[C@H]1[C@H]([C@H](O)[C@H](O)CO)O[C@@](O[C@H]2[C@@H](O)[C@@H](CO)O[C@@H](O[C@H]3[C@H](O)[C@@H](O)[C@H](OCCCCCSCCC[Si](CCCSCCCCCO[C@@H]4O[C@H](CO)[C@@H](O[C@@H]5O[C@H](CO)[C@H](O)[C@H](O[C@]6(C(=O)O)C[C@H](O)[C@@H](N)[C@H]([C@H](O)[C@H](O)CO)O6)[C@H]5O)[C@H](O)[C@H]4O)(CCCSCCCCCO[C@@H]4O[C@H](CO)[C@@H](O[C@@H]5O[C@H](CO)[C@H](O)[C@H](O[C@]6(C(=O)O)C[C@H](O)[C@@H](N)[C@H]([C@H](O)[C@H](O)CO)O6)[C@H]5O)[C@H](O)[C@H]4O)c4ccccc4)O[C@@H]3CO)[C@@H]2O)(C(=O)O)C[C@@H]1O
- IC50 (Influenza A virus [1]): 64 µM
- IC50 (H3N2 subtype): 125 µM
- IC50 (Influenza A virus [2]): 250 µM
- IC50 (Influenza A virus [3]): 250 µM
- IC50 (Influenza A virus [4]): 64 µM

Compound: C[Si](C)(CCC[Si](CCCNC(=O)CCCCCSCCCCCO[C@@H]1O[C@H](CO)[C@@H](O[C@@H]2O[C@H](CO)[C@H](O)[C@H](O[C@]3(C(=O)O)C[C@H](O)[C@@H](N)[C@H]([C@H](O)[C@H](O)CO)O3)[C@H]2O)[C@H](O)[C@H]1O)(CCCNC(=O)CCCCCSCCCCCO[C@@H]1O[C@H](CO)[C@@H](O[C@@H]2O[C@H](CO)[C@H](O)[C@H](O[C@]3(C(=O)O)C[C@H](O)[C@@H](N)[C@H]([C@H](O)[C@H](O)CO)O3)[C@H]2O)[C@H](O)[C@H]1O)CCCNC(=O)CCCCCSCCCCCO[C@@H]1O[C@H](CO)[C@@H](O[C@@H]2O[C@H](CO)[C@H](O)[C@H](O[C@]3(C(=O)O)C[C@H](O)[C@@H](N)[C@H]([C@H](O)[C@H](O)CO)O3)[C@H]2O)[C@H](O)[C@H]1O)CCC[Si](CCCNC(=O)CCCCCSCCCCCO[C@@H]1O[C@H](CO)[C@@H](O[C@@H]2O[C@H](CO)[C@H](O)[C@H](O[C@]3(C(=O)O)C[C@H](O)[C@@H](N)[C@H]([C@H](O)[C@H](O)CO)O3)[C@H]2O)[C@H](O)[C@H]1O)(CCCNC(=O)CCCCCSCCCCCO[C@@H]1O[C@H](CO)[C@@H](O[C@@H]2O[C@H](CO)[C@H](O)[C@H](O[C@]3(C(=O)O)C[C@H](O)[C@@H](N)[C@H]([C@H](O)[C@H](O)CO)O3)[C@H]2O)[C@H](O)[C@H]1O)CCCNC(=O)CCCCCSCCCCCO[C@@H]1O[C@H](CO)[C@@H](O[C@@H]2O[C@H](CO)[C@H](O)[C@H](O[C@]3(C(=O)O)C[C@H](O)[C@@H](N)[C@H]([C@H](O)[C@H](O)CO)O3)[C@H]2O)[C@H](O)[C@H]1O
- IC50 (Influenza A virus [1]): 8 µM
- IC50 (H3N2 subtype): 4 µM
- IC50 (Influenza A virus [2]): 250 µM
- IC50 (Influenza A virus [3]): 32 µM
- IC50 (Influenza A virus [4]): 5.6 µM

Compound: N[C@H]1[C@H]([C@H](O)[C@H](O)CO)O[C@@](O[C@H]2[C@@H](O)[C@@H](CO)O[C@@H](O[C@H]3[C@H](O)[C@@H](O)[C@H](OCCCCCSCCCCCC(=O)NCCC[Si](CCCNC(=O)CCCCCSCCCCCO[C@@H]4O[C@H](CO)[C@@H](O[C@@H]5O[C@H](CO)[C@H](O)[C@H](O[C@]6(C(=O)O)C[C@H](O)[C@@H](N)[C@H]([C@H](O)[C@H](O)CO)O6)[C@H]5O)[C@H](O)[C@H]4O)(CCCNC(=O)CCCCCSCCCCCO[C@@H]4O[C@H](CO)[C@@H](O[C@@H]5O[C@H](CO)[C@H](O)[C@H](O[C@]6(C(=O)O)C[C@H](O)[C@@H](N)[C@H]([C@H](O)[C@H](O)CO)O6)[C@H]5O)[C@H](O)[C@H]4O)CCCNC(=O)CCCCCSCCCCCO[C@@H]4O[C@H](CO)[C@@H](O[C@@H]5O[C@H](CO)[C@H](O)[C@H](O[C@]6(C(=O)O)C[C@H](O)[C@@H](N)[C@H]([C@H](O)[C@H](O)CO)O6)[C@H]5O)[C@H](O)[C@H]4O)O[C@@H]3CO)[C@@H]2O)(C(=O)O)C[C@@H]1O
- IC50 (Influenza A virus [1]): 16 µM
- IC50 (H3N2 subtype): 4 µM
- IC50 (Influenza A virus [2]): 250 µM
- IC50 (Influenza A virus [3]): 62.5 µM
- IC50 (Influenza A virus [4]): 16 µM
